Measurements of several laboratories.
Each line is one published result; the experiments were not run side by side.
Effect on: microbial growth

CC1=CC[C@H]2O[C@]1(C)O[C@H]([C@H](C)/C=C(C)/C=C/C(O)=C1/C(=O)CNC1=O)[C@H]2C — MIC (Bacillus anthracis; 34F2): 3.13 µM
CCCCCCCCCCCC(=O)C(F)(F)P(=O)(O)O — MIC (Bacillus anthracis; STERNE34F2): 200 µg/mL
CC1=CC(=O)[C@H]2O[C@]1(C)O[C@H]([C@H](C)/C=C(C)/C=C/C(O)=C1/C(=O)CNC1=O)[C@H]2C — MIC (Bacillus anthracis; 34F2): 6.25 µM
CC1=NN(CNC(=O)c2ccccn2)C(=O)C1=NNn1c(-c2ccccc2)nc2ccccc2c1=O — MIC (Vibrio cholerae; broth dilution; 24 h): 52 µM
CNC(=O)[C@@H](C)[C@H]1C(=O)/C(=C(O)/C=C/C(C)=C/[C@@H](C)[C@H]2O[C@@]3(C)O[C@H](C=C[C@@]34CO4)[C@@H]2C)C(=O)N1[C@@H]1CC[C@H](O)[C@H](C)O1 — MIC (Bacillus anthracis; 34F2): > 100 µM
CC(=O)NCN1N=C(C)C(=NNn2c(-c3ccccc3)nc3ccccc3c2=O)C1=O — MIC (Vibrio cholerae; broth dilution; 24 h): 59.9 µM
CCCCCCCC(=O)NP(=O)(O)O — MIC (Bacillus anthracis; STERNE34F2): > 200 µg/mL
CC1=NN(CNc2ccccc2[N+](=O)[O-])C(=O)C1=NNn1c(-c2ccccc2)nc2ccccc2c1=O — MIC (Vibrio cholerae; broth dilution; 24 h): 50.4 µM
O=C(CCCCCCCCCCOc1ccccc1)CP(=O)(O)O — MIC (Bacillus anthracis; STERNE34F2): > 200 µg/mL
CC(/C=C/C(O)=C1/C(=O)CNC1=O)=C\[C@@H](C)[C@H]1O[C@@]2(C)O[C@H](C(=O)[C@@H]3O[C@@]32C)[C@@H]1C — MIC (Bacillus anthracis; 34F2): 12.5 µM
CN[C@@H]1[C@H](O)[C@H](NC)[C@H]2O[C@@]3(O)C(=O)C[C@@H](C)O[C@H]3O[C@@H]2[C@H]1O — MIC (Streptococcus pyogenes; broth dilution; ATCC700294): 25 µg/mL
CCCCCC/C=C\CCCCCCCCCC(=O)NP(=O)(O)O — MIC (Bacillus anthracis; STERNE34F2): 100 µg/mL
O=C1NN=C(N=Cc2ccc(O)cc2O)C1=NNn1c(-c2ccccc2)nc2ccccc2c1=O — MIC (Vibrio cholerae; broth dilution; 24 h): 53.5 µM
